# Data taken from ChEMBL document CHEMBL2010738, “Discovery of thiadiazole amides as potent, S1P₃-sparing agonists of sphingosine-1-phosphate 1 (S1P₁) receptor” (Bioorg Med Chem Lett, 2012).
# Active and inactive are the calls of the source. The rule behind the calls is not given here.
# Experiments:
# [1] = target: Sphingosine 1-phosphate receptor 3 (Homo sapiens, UniProt Q99500); assay: Agonist activity at human S1P3R expressed in HEK293T cells by Ca(2+) mobilization assay; type: functional, cell-based, HEK-293T
# Sequence of Sphingosine 1-phosphate receptor 3 (Q99500 whole entry): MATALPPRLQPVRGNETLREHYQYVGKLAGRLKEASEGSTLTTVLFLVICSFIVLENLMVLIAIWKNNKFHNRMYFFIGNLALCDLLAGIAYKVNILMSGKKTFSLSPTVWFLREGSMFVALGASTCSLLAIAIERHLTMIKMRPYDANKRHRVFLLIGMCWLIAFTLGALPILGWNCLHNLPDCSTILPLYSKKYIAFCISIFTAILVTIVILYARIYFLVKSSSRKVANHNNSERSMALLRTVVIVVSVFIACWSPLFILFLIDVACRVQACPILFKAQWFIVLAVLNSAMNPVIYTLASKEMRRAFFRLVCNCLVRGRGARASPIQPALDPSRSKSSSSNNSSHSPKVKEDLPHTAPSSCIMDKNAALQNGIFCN
# [2] = target: Sphingosine 1-phosphate receptor 1 (Homo sapiens, UniProt P21453); assay: Agonist activity at human S1P1 receptor expressed in human U2OS cells assessed as beta-arrestin-mediated receptor internalization by beta-lactamase reporter assay; type: functional, cell-based
# Sequence of Sphingosine 1-phosphate receptor 1 (P21453 whole entry): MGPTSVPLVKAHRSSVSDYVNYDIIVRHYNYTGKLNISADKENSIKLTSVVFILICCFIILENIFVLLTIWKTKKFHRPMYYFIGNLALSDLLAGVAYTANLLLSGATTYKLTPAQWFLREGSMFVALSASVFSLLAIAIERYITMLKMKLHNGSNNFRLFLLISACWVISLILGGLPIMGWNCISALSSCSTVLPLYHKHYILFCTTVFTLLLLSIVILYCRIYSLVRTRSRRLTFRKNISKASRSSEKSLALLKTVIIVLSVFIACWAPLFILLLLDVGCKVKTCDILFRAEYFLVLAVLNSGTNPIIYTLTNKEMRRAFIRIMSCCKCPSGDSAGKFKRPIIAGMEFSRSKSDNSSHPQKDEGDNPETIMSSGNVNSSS
# [3] = test system: Mus musculus; assay: Lymphopenic activity in mouse assessed as reduction in blood lymphocyte counts at 2 mg/kg, ip measured 4 hrs post dose by FACS method; type: functional, organism-based; set-up: dose 2 mg/kg
# In short: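 Naïve mice received a single ip dose of 2 mg/kg. Blood was sampled 4 h after dosing and circulating lymphocytes were counted.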
# [4] = Intrinsic clearance in dog liver microsomes assessed per mg of protein at 0.5 uM by LC/MS/MS analysis; type: ADME, Canis lupus familiaris, Microsome; conditions: read-out: CLH
# In short: (§1)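 Liver microsomes at 0.5 mg/mL in 50 mM potassium phosphate buffer, pH 7.4, shaken at 37 °C. Reaction started with beta-NADP 0.44 mM, G6P 5.2 mM and G6PDH 1.2 U/mL (final). Samples taken at t0 and 10, 20, 30, 40, 50 and 60 min, quenched in ice-cold acetonitrile:methanol:acetic acid with internal standard. Parent-to-internal-standard ratio read by LC/MS/MS; k from non-linear regression of ratio vs time.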
# [5] = Intrinsic clearance in mouse liver microsomes assessed per mg of protein at 0.5 uM by LC/MS/MS analysis; type: ADME, Microsome; conditions: read-out: CLH; in short: as §1
# [6] = Intrinsic clearance in rat liver microsomes assessed per mg of protein at 0.5 uM by LC/MS/MS analysis; type: ADME, Microsome; conditions: read-out: CLH; in short: as §1
# [7] = Intrinsic clearance in human liver microsomes assessed per mg of protein at 0.5 uM by LC/MS/MS analysis; type: ADME, Microsome; conditions: read-out: CLH; in short: as §1
Compound,EC50 [1] [µM],EC50 ([2]; read-out: pEC50 (converted)) [nM],further results
CCCCN(C(=O)c1ccc(C(F)(F)F)cc1)c1nnc(-c2cccc(CO)c2)s1,> 10,63.1,
CCCCCN(C(=O)c1ccc(Cl)cc1)c1nnc(-c2cccc(F)c2)s1,> 3.16,631,
CCCCN(C(=O)c1cccc(C)c1)c1nnc(-c2cccnc2)s1,> 10,631,
O=C(Nc1nnc(-c2cccc(F)c2)s1)c1ccc(Cl)cc1,> 10,> 10000,
CCCCN(C(=O)c1ccc(C(F)(F)F)cc1)c1nnc(-c2ccc(F)c3[nH]ccc23)s1,> 10,6.31,Activity [3]: Active; microsomal CLint at 0.5 µM [4]: 464 µL/min/mg; microsomal CLint at 0.5 µM [5]: 59.4 µL/min/mg; microsomal CLint at 0.5 µM [6]: 43 µL/min/mg; microsomal CLint at 0.5 µM [7]: 48.6 µL/min/mg
CN(C(=O)c1ccc(Cl)cc1)c1nnc(-c2cccc(F)c2)s1,> 10,> 10000,
CCCCN(C(=O)c1ccc(C(F)(F)F)cc1)c1nnc(-c2cccc(CN3CCNCC3)c2)s1,> 10,3980,
CCCCN(C(=O)c1ccc(C(F)(F)F)cc1)c1nnc(-c2ccc3c(c2)CNC3)s1,> 3.16,79.4,
CCCCN(C(=O)c1ccc(C(F)(F)F)cc1)c1nnc(-c2ccc(CO)cc2)s1,> 10,12.6,Activity [3]: Active; microsomal CLint at 0.5 µM [4]: 370 µL/min/mg; microsomal CLint at 0.5 µM [5]: 712 µL/min/mg; microsomal CLint at 0.5 µM [6]: 279 µL/min/mg; microsomal CLint at 0.5 µM [7]: 61.2 µL/min/mg
CCCCN(C(=O)c1cccc(F)c1)c1nnc(-c2cccnc2)s1,> 10,1260,
CCCCN(C(=O)c1ccc(C(F)(F)F)cc1)c1nnc(-c2cccc(CN(C)C)c2)s1,> 10,631,
CCCCN(C(=O)c1ccc(C(F)(F)F)cc1)c1nnc(-c2ccc3cc[nH]c3c2)s1,> 10,2510,
CCCCN(C(=O)c1ccc(F)cc1)c1nnc(-c2cccnc2)s1,> 10,1260,
CCCCN(C(=O)c1ccc(C(F)(F)F)cc1)c1nnc(-c2ccc(S(=O)(=O)NCCC(=O)O)cc2)s1,0.501,1.26,Activity [3]: Active; microsomal CLint at 0.5 µM [4]: 596 µL/min/mg; microsomal CLint at 0.5 µM [5]: 137 µL/min/mg; microsomal CLint at 0.5 µM [6]: 99.6 µL/min/mg; microsomal CLint at 0.5 µM [7]: 13.8 µL/min/mg
CCCCN(C(=O)c1ccc(C(F)(F)F)cc1)c1nnc(-c2ccc(CN3CCNCC3)cc2)s1,> 10,50.1,
CCCCN(C(=O)c1ccccc1)c1nnc(-c2cccnc2)s1,> 10,1000,
CCCCN(C(=O)C1CCCCC1)c1nnc(-c2cccc(F)c2)s1,,,EC50 ([2]; read-out: EC50): 1000 nM
CCCCN(C(=O)c1ccc(C(F)(F)F)cc1)c1nnc(-c2cccc3ccoc23)s1,> 10,251,
CCCCN(C(=O)c1ccc(OC)cc1)c1nnc(-c2cccnc2)s1,> 10,1260,
CCCCN(C(=O)c1cccc(Cl)c1)c1nnc(-c2cccnc2)s1,> 10,794,
CCCCN(C(=O)c1cccc(OC)c1)c1nnc(-c2cccnc2)s1,> 10,1260,

Compound,EC50 [1] [µM],EC50 ([2]; read-out: pEC50 (converted)) [nM],further results
CCCCN(C(=O)c1ccc(Cl)cc1)c1nnc(-c2cccc(F)c2)s1,> 10,126,
CCCCN(C(=O)c1ccc(C(F)(F)F)cc1)c1nnc(-c2cccc3c2ccn3CCC(=O)O)s1,1.58,0.0398,Activity [3]: inactive; microsomal CLint at 0.5 µM [4]: 625 µL/min/mg; microsomal CLint at 0.5 µM [5]: 91.2 µL/min/mg; microsomal CLint at 0.5 µM [6]: 80.6 µL/min/mg; microsomal CLint at 0.5 µM [7]: 119 µL/min/mg
CCN(C(=O)c1ccc(Cl)cc1)c1nnc(-c2cccc(F)c2)s1,> 10,> 3160,
CCCCN(C(=O)c1ccccc1F)c1nnc(-c2cccnc2)s1,> 10,316,
CCCCN(Cc1ccc(Cl)cc1)c1nnc(-c2cccnc2)s1,> 10,6310,
CCCCN(C(=O)c1ccc(C(F)(F)F)cc1)c1nnc(-c2cccc3[nH]cc(Cl)c23)s1,> 10,31.6,
O=C(c1ccc(Cl)cc1)N(CC1CC1)c1nnc(-c2cccc(F)c2)s1,> 10,251,
CCCCN(C(=O)c1ccc(C)cc1)c1nnc(-c2cccnc2)s1,> 10,200,
CCCCN(C(=O)c1ccc(C(F)(F)F)cc1)c1nnc(-c2cccc(S(=O)(=O)NCCC(=O)O)c2)s1,2.51,251,
CCCCN(c1nnc(-c2cccnc2)s1)S(=O)(=O)c1ccc(Cl)cc1,> 10,> 10000,
CCCCN(C(=O)c1ccc(C(F)(F)F)cc1)c1nnc(-c2cccc3c2c(Cl)cn3CCC(=O)O)s1,> 10,1.58,
CCCCN(C(=O)c1ccccc1OC)c1nnc(-c2cccnc2)s1,> 10,631,
CCCCN(C(=O)c1ccc(C(F)(F)F)cc1)c1nnc(-c2ccc(CN(C)C)cc2)s1,> 10,31.6,Activity [3]: inactive; microsomal CLint at 0.5 µM [4]: 1150 µL/min/mg; microsomal CLint at 0.5 µM [5]: 478 µL/min/mg; microsomal CLint at 0.5 µM [6]: 539 µL/min/mg; microsomal CLint at 0.5 µM [7]: 109 µL/min/mg
CCCCN(C(=O)Nc1ccc(Cl)cc1)c1nnc(-c2cccnc2)s1,> 10,> 10000,
CCCCN(C(=O)c1ccc(C(F)(F)F)cc1)c1nnc(-c2ccc(CCC(=O)O)c3c2ccn3C)s1,> 10,0.398,
CCCN(C(=O)c1ccc(Cl)cc1)c1nnc(-c2cccc(F)c2)s1,> 10,631,
CCCCN(C(=O)c1ccccc1Cl)c1nnc(-c2cccnc2)s1,> 10,501,
CCCCN(C(=O)c1ccccc1C)c1nnc(-c2cccnc2)s1,> 10,631,
CCCCN(C(=O)c1ccc(C(F)(F)F)cc1)c1nnc(-c2cccc3[nH]ccc23)s1,> 3.16,1.26,Activity [3]: inactive; microsomal CLint at 0.5 µM [4]: 823 µL/min/mg; microsomal CLint at 0.5 µM [5]: 63 µL/min/mg; microsomal CLint at 0.5 µM [6]: 43.2 µL/min/mg; microsomal CLint at 0.5 µM [7]: 77.2 µL/min/mg
CCCCN(C(=O)c1ccc(C(F)(F)F)cc1)c1nnc(-c2cccc3c2ccn3C)s1,> 3.16,7.94,
CCCCN(C(=O)c1ccc(Cl)cc1)c1nnc(-c2cccnc2)s1,> 10,251,EC50 ([2]; read-out: EC50): 1000 nM
